From ChEMBL document CHEMBL4350961, “Discovery of Pyrrolo[3,2- d]pyrimidin-4-one Derivatives as a New Class of Potent and Cell-Active Inhibitors of P300/CBP-Associated Factor Bromodomain” (J Med Chem, 2019)
Activity calls are given as the source filed them.

Assays:
[1] = molecular target: Tyrosine-protein kinase FRK (Homo sapiens) (UniProt P42685); experiment: Inhibition of human PTK5 (218 to end residues) using GGEEEEYFELVKKKK as substrate measured after 40 mins in presence of [gamma33P]ATP by scintillation counting method
Procedure, shortened: (§1)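 Kinase panel of 422 kinases screened by Eurofins KinaseProfiler at a single test-compound concentration of 10 µM.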

[2] = molecular target: Bromodomain-containing protein 1 (Homo sapiens) (UniProt O95696); experiment: Binding affinity to human partial length BRD1 (E556 to A688 residues) expressed in bacterial expression system at 1 uM by BROMOscan assay
Procedure, shortened: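 BROMOscan bromodomain cross-screen run by an outside service, compound at 1 µM against 32 recombinant bromodomains. Binding given as percent of control.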

[3] = molecular target: AP2-associated protein kinase 1 (Homo sapiens) (UniProt Q2M2I8); experiment: Inhibition of human AAK1 at 10 uM using peptide substrate measured after 120 mins in presence of [gamma33P]ATP by scintillation counting method; procedure, shortened: as §1
Homo sapiens [4] = species on record: Homo sapiens; experiment: Inhibition of recombinant human ARAF Y301D/ Y302D mutant (273 to end residues) at 10 uM using myelin basic protein as substrate measured after 40 mins in presence of [gamma33P]ATP by scintillation counting method
[5] = molecular target: Protein-tyrosine kinase 6 (Homo sapiens) (UniProt Q13882); experiment: Inhibition of full-length recombinant human BRK at 10 uM using poly(Glu, Tyr) 4:1 as substrate measured after 40 mins in presence of [gamma33P]ATP by scintillation counting method; procedure, shortened: as §1
[6] = molecular target: CDK6/cyclin D3 (Homo sapiens) (UniProt P30281+Q00534); experiment: Inhibition of recombinant full-length human CDK6/cyclin D3 at 10 uM using histone H1 as substrate measured after 40 mins in presence of [gamma33P]ATP by scintillation counting method; type: protein-complex assay
[7] = molecular target: Cyclin-dependent kinase 13/Cyclin-K (Homo sapiens) (UniProt Q14004+O75909); experiment: Inhibition of recombinant full length human CDK13/cyclinK at 10 uM using RSRSRSRSRSRSRSR as substrate measured after 120 mins in presence of [gamma33P]ATP by scintillation counting method; type: protein-complex assay
Homo sapiens [8] = species on record: Homo sapiens; experiment: Inhibition of recombinant human EphB2 A848S/ K918E mutant (560 to end residues) at 10 uM using KTFCGTPEYLAPEVRREPRILSEEEQEMFRDFDYIADWC as substrate measured after 40 mins in presence of [gamma33P]ATP by scintillation counting method
[9] = system: Fibroblast growth factor receptor 2 (Homo sapiens), P21802 [N549H]; experiment: Inhibition of recombinant human FGFR2 N549H mutant (456 to 770 residues) at 10 uM using GGEEEEYFELVKKKK as substrate measured after 40 mins in presence of [gamma33P]ATP by scintillation counting method
[10] = molecular target: Macrophage colony-stimulating factor 1 receptor (Homo sapiens) (UniProt P07333); experiment: Inhibition of recombinant human FMS (538 to end residues) at 10 uM using KKKSPGEYVNIEFG as substrate measured after 40 mins in presence of [gamma33P]ATP by scintillation counting method
[11] = molecular target: G protein-coupled receptor kinase 6 (Homo sapiens) (UniProt P43250); experiment: Inhibition of recombinant full-length human GRK6 at 10 uM using casein as substrate measured after 40 mins in presence of [gamma33P]ATP by scintillation counting method
[12] = molecular target: Mitogen-activated protein kinase kinase kinase kinase 1 (Homo sapiens) (UniProt Q92918); experiment: Inhibition of recombinant human HPK1 (1 to 346 residues) at 10 uM using myelin basic protein as substrate measured after 40 mins in presence of [gamma33P]ATP by scintillation counting method
[13] = molecular target: Eukaryotic translation initiation factor 2-alpha kinase 1 (Homo sapiens) (UniProt Q9BQI3); experiment: Inhibition of recombinant human HRI (140 to end residues) at 10 uM using RSRSRSRSRSRSRSR as substrate measured after 120 mins in presence of [gamma33P]ATP by scintillation counting method
[14] = molecular target: Dual specificity mitogen-activated protein kinase kinase 2 (Homo sapiens) (UniProt P36507); experiment: Inhibition of recombinant full-length human MEK2 at 10 uM using MBP as substrate measured after 40 mins in presence of [gamma33P]ATP by scintillation counting method
[15] = molecular target: Dual specificity mitogen-activated protein kinase kinase 6 (Homo sapiens) (UniProt P52564); experiment: Inhibition of recombinant human MKK6 (4 to end residues) at 10 uM using unactive SAPK2a as substrate measured after 40 mins in presence of [gamma33P]ATP by scintillation counting method
[16] = molecular target: Serine/threonine-protein kinase PAK 6 (Homo sapiens) (UniProt Q9NQU5); experiment: Inhibition of recombinant human PAK6 (382 to end residues) at 10 uM using RRRLSFAEPG as substrate measured after 40 mins in presence of [gamma33P]ATP by scintillation counting method
[17] = molecular target: Interferon-induced, double-stranded RNA-activated protein kinase (Homo sapiens) (UniProt P19525); experiment: Inhibition of recombinant human PKR (252 to end residues) at 10 uM using RSRSRSRSRSRSRSR as substrate measured after 40 mins in presence of [gamma33P]ATP by scintillation counting method
Homo sapiens [18] = species on record: Homo sapiens; experiment: Inhibition of human Ros V2262A mutant (1883 to end residues) using KKKSPGEYVNIEFG as substrate measured after 40 mins in presence of [gamma33P]ATP by scintillation counting method; procedure, shortened: as §1
[19] = molecular target: Serine/threonine-protein kinase SBK1 (Homo sapiens) (UniProt Q52WX2); experiment: Inhibition of recombinant full-length human SBK1 at 10 uM using KKLRRTLSVA as substrate measured after 120 mins in presence of [gamma33P]ATP by scintillation counting method
[20] = molecular target: TGF-beta receptor type-2 (Homo sapiens) (UniProt P37173); experiment: Inhibition of human TGFBR2 (188 to end residues) using myelin basic protein as substrate measured after 120 mins in presence of [gamma33P]ATP by scintillation counting method
[21] = molecular target: High affinity nerve growth factor receptor (Homo sapiens) (UniProt P04629); experiment: Inhibition of human TrkA (440 to end residues) using KKKSPGEYVNIEFG as substrate measured after 40 mins in presence of [gamma33P]ATP by scintillation counting method
[22] = system: Dual specificity protein kinase TTK (Homo sapiens), P33981 [S389A]; experiment: Inhibition of recombinant full-length human TTK S389A mutant at 10 uM using MBP as substrate measured after 40 mins in presence of [gamma33P]ATP by scintillation counting method
[23] = molecular target: Serine/threonine-protein kinase VRK2 (Homo sapiens) (UniProt Q86Y07); experiment: Inhibition of human VRK2 (1 to 336 residues) using casein as substrate measured after 40 mins in presence of [gamma33P]ATP by scintillation counting method
[24] = molecular target: PI3K p110 beta/p85 alpha (Homo sapiens) (UniProt P27986+P42338); experiment: Inhibition of recombinant full-length human PI3K p110beta/p85alpha at 10 uM using phosphatidylinositol-4, 5-bisphosphate as substrate measured after 40 mins by fluorescence assay; type: protein-complex assay

Sequence of Tyrosine-protein kinase FRK (Homo sapiens) (P42685 whole entry): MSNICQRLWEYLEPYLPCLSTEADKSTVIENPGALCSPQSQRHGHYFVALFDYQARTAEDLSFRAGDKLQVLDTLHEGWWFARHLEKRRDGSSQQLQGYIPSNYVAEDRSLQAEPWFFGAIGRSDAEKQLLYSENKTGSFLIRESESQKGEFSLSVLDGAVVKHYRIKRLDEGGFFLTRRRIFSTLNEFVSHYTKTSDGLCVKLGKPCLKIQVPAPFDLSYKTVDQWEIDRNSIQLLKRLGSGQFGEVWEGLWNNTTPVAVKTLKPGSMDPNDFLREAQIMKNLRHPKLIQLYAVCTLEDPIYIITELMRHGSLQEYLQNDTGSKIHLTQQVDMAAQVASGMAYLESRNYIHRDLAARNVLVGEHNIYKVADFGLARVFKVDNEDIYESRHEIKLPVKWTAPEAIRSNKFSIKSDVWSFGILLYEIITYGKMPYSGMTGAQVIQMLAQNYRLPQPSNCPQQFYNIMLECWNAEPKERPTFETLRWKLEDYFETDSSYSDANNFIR
Sequence of Serine/threonine-protein kinase SBK1 (Homo sapiens) (Q52WX2 whole entry): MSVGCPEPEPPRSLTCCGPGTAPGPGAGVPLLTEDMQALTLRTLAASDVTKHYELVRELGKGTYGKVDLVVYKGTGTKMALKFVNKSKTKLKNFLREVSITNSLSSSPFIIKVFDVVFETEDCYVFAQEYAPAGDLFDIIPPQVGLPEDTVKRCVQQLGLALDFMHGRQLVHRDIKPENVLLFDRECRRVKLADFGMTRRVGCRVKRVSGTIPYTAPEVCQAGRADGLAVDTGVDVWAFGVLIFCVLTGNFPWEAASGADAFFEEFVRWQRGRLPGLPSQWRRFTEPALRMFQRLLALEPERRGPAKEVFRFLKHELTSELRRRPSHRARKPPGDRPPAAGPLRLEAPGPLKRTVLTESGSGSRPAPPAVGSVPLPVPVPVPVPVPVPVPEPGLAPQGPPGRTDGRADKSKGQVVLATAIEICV
Sequence of AP2-associated protein kinase 1 (Homo sapiens) (Q2M2I8 whole entry, looked up): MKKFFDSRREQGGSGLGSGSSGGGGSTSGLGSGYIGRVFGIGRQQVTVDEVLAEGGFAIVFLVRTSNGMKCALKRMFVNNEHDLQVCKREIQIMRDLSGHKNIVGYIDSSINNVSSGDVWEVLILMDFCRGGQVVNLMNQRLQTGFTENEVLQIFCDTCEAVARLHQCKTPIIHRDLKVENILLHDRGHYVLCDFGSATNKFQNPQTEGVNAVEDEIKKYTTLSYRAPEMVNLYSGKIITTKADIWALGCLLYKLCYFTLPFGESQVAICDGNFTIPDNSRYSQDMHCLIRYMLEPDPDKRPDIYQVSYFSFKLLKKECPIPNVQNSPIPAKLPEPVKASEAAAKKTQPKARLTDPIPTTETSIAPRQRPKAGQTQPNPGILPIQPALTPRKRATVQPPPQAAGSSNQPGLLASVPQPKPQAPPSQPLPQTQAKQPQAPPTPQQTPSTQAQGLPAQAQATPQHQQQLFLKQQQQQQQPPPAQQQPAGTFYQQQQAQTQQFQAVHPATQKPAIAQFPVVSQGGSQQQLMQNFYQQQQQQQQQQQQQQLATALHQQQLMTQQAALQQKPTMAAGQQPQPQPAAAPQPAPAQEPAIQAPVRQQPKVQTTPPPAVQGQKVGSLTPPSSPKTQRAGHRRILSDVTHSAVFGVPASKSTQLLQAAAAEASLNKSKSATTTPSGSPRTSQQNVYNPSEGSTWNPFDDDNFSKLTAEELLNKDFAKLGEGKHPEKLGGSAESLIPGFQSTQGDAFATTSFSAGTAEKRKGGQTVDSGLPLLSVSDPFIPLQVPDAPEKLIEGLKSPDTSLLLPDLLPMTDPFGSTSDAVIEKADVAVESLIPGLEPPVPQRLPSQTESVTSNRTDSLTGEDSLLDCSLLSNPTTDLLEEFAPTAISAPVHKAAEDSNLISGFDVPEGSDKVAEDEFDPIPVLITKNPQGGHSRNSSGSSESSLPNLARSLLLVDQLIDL
Sequence of Protein-tyrosine kinase 6 (Homo sapiens) (Q13882 whole entry, looked up): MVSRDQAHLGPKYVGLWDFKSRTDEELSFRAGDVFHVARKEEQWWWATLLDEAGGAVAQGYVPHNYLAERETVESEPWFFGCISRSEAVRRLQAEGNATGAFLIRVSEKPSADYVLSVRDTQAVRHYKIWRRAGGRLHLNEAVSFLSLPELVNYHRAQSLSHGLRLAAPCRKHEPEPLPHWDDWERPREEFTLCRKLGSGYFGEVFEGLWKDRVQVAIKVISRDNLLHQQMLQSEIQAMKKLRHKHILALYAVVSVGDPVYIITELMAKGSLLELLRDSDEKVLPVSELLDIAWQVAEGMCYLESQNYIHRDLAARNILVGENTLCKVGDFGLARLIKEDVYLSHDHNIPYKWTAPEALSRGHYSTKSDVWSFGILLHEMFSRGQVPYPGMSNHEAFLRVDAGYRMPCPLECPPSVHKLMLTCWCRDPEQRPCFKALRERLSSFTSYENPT
Sequence of Macrophage colony-stimulating factor 1 receptor (Homo sapiens) (P07333 whole entry): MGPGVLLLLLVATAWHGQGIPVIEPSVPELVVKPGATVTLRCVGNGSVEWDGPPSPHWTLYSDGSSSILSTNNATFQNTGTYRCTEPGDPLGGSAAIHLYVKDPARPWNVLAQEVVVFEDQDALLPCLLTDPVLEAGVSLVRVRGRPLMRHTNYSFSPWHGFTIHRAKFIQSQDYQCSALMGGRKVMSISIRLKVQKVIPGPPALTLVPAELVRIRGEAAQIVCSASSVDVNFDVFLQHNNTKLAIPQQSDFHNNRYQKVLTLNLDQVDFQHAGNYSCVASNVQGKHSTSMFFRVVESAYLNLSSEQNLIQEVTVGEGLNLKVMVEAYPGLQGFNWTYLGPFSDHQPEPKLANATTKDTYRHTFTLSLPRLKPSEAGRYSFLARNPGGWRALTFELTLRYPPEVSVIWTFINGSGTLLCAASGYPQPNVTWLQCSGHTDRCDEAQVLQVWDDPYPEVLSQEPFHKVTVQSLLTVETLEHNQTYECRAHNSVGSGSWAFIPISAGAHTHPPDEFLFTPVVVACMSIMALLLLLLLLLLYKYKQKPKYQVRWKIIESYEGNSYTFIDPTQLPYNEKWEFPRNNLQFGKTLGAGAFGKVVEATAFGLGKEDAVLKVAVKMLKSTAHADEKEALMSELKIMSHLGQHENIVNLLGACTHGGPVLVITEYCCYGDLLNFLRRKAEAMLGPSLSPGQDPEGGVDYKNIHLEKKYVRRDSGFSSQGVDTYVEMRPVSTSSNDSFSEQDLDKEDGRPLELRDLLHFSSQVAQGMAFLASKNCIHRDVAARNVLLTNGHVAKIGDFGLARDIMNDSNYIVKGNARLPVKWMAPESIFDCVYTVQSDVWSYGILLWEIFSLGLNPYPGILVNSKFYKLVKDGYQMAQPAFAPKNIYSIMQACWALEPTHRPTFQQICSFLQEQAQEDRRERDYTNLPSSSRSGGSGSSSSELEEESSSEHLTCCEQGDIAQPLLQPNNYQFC
Sequence of High affinity nerve growth factor receptor (Homo sapiens) (P04629 33-796 limits assumed): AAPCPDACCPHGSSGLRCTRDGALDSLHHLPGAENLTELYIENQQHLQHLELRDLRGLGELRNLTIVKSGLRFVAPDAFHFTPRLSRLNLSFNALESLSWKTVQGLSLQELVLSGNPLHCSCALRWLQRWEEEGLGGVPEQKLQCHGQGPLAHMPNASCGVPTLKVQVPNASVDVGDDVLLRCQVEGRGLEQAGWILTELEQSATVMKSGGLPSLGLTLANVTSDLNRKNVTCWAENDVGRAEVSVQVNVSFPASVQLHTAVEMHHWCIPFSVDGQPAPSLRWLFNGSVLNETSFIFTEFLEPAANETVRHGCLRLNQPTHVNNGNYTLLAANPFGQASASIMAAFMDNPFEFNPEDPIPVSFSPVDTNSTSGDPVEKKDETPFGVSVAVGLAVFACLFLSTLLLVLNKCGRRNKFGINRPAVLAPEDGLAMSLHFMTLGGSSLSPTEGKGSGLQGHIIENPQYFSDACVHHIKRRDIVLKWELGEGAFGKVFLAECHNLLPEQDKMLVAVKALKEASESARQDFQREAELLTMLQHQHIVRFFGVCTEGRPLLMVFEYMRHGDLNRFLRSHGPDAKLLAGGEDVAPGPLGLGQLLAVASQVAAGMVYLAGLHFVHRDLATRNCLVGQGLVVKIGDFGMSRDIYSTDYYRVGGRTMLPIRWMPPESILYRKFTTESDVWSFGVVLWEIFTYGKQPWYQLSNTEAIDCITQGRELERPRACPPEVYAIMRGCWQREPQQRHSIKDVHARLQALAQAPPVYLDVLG
Sequence of Eukaryotic translation initiation factor 2-alpha kinase 1 (Homo sapiens) (Q9BQI3 whole entry): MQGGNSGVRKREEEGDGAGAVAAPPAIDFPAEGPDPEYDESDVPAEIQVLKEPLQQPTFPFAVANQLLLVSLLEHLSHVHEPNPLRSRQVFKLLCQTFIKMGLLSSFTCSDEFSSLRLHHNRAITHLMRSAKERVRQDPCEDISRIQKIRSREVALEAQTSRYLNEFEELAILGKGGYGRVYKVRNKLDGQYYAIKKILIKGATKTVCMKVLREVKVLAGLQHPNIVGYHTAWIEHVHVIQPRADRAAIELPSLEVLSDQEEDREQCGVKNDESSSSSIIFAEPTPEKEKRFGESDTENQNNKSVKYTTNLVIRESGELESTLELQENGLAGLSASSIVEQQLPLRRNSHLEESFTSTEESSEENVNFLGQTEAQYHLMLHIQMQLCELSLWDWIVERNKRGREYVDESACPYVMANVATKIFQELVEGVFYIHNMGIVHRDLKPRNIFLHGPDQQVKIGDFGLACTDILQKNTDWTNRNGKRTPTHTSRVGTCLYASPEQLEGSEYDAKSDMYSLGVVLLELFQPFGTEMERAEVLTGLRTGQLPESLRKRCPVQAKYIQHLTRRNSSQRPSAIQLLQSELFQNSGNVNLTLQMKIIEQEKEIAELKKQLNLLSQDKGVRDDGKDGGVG
Sequence of Dual specificity mitogen-activated protein kinase kinase 6 (Homo sapiens) (P52564 whole entry): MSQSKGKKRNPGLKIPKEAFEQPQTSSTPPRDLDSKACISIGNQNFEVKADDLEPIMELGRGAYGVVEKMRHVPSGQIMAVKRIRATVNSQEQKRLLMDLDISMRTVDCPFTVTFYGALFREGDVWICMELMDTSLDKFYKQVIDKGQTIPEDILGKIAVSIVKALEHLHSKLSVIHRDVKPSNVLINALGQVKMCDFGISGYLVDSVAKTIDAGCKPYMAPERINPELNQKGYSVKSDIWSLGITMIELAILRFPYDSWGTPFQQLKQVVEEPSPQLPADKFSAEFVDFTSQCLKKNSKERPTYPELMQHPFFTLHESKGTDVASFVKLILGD

CN1C[C@H](Nc2nc3cc[nH]c3c(=O)n2C)C[C@H](c2ccc3c(c2)OCCO3)C1
inactive: inhibition [1] | Activity [2] | inhibition [3] | inhibition (Homo sapiens [4]) | inhibition [5] | inhibition [6] | inhibition [7] | inhibition (Homo sapiens [8]) | inhibition [9] | inhibition [10] | inhibition [11] | inhibition [12] | inhibition [13] | inhibition [14] | inhibition [15] | inhibition [16] | inhibition [17] | inhibition (Homo sapiens [18]) | inhibition [19] | inhibition [20] | inhibition [21] | inhibition [22] | inhibition [23] | inhibition [24]
